This note sets out measurements from ChEMBL document CHEMBL4513216, “Probing the Open Global Health Chemical Diversity Library for Multistage-Active Starting Points for Next-Generation Antimalarials” (ACS Infect Dis, 2020).

This data set can be described thus: Toxicity liver stage against HepG2, at 10uM. The class given is cell-based. On the set-up: test concentration 10 uM, cell line HepG2-A16-CD81EGFP. Conditions: human, HepG2-A16-CD81EGFP cells; read-out: INHIBITION
An outline of the steps:
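Uninfected HepG2-A16-CD81EGFP cells, 3 × 10^3 per well, 1536-well, plated on prespotted compound at 10 μM final, parasite-free screening media added to match infected plates; puromycin 10 μM positive, DMSO 0.5% negative; run in parallel with 48 h PbLuc assay at 37 °C, 5% CO2; viability by CellTiter-Glo luminescence, normalized to controls.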
With `Cc1cccn2c(=O)cc(CSCC(=O)Nc3nnc(C(C)C)s3)nc12`, the cytotoxicity at 10 µM is 0.879%.

With `CC(C)c1ccc(C2CC(=O)Nc3c2cnn3C)cc1` (configuration not stated), the cytotoxicity at 10 µM was -2.9%.

For `O=C(CCc1nc2cccnc2[nH]1)Nc1ccc2c(c1)NC(=O)CO2`, the cytotoxicity at 10 µM is -1.94%.

On to `CN(C)CCCNC(=O)C1CC(=O)N(c2n[nH]c3cccc(F)c23)C1` (configuration not stated), for which the cytotoxicity at 10 µM was -5.92%.

For the compound `Cc1ccc(CN2CCc3c(C(=O)N(C)C)n[nH]c3C2)o1`, the cytotoxicity at 10 µM amounted to 2.14%.

For the compound `CC(C)CC(=O)N1CCC2(CC1)NC(=O)[C@H]1CN(C(=O)N(C)C)C[C@H]12`, the cytotoxicity at 10 µM was -1.74%.

Consider `CN(C)CCNC(=O)c1ccc2ccc(N(C)CC3CC3)n2c1`, for which the cytotoxicity at 10 µM was -2.69%.

For the compound `CCOCc1ncn2c1CN(S(=O)(=O)c1ccc(F)cc1)CC2`, the cytotoxicity at 10 µM stood at 1.29%.

For `CCOc1cc2c(cc1C(=O)O)CCC2`, the cytotoxicity at 10 µM is -18.6%.

For `Cn1nnc2c1C(COCC1CC1)CN(C(=O)Cc1ccsc1)C2` (configuration not stated), the cytotoxicity at 10 µM is -0.11%.

As for `Cc1cc(NC(=O)C(C)Oc2ccc3c(c2)OCO3)no1` (configuration not stated), the cytotoxicity at 10 µM was -5.08%.

As for `Cc1c2ncn(CC(=O)c3ccccc3)c(=O)c2nn1C`, the cytotoxicity at 10 µM is -8.58%.

As for `COc1ccccc1CN(C)Cc1ccnc(C2CCCO2)n1` (configuration not stated), the cytotoxicity at 10 µM was determined as 4.65%.

Take `Cc1cnc(-c2nc(C3CCCN(Cc4cccs4)C3)no2)cn1` (configuration not stated): the cytotoxicity at 10 µM is 1.33%.

For the compound `CCN(CC)C1CCN(C(=O)c2cc(-n3cccn3)ccc2Cl)CC1`, the cytotoxicity at 10 µM amounted to 2.87%.

As to `OC1(CN2CCC(Cc3ncccn3)CC2)CCCCC1`, the cytotoxicity at 10 µM is 7.69%.

With `CC(C)N1CCCC1c1nc(N(C)C)ncc1I` (configuration not stated), the cytotoxicity at 10 µM is -0.358%.

As for `CCOc1ccc(CN2CCC(c3[nH]ncc3C)C2)cc1CO` (configuration not stated), the cytotoxicity at 10 µM is -2.38%.

As for `Cc1noc(C)c1CC(=O)NCC1(O)CCCN(c2ccccn2)C1` (configuration not stated), the cytotoxicity at 10 µM was -2.03%.

As for `COCCNCc1cc2cc(C)cc(C)c2[nH]c1=O`, the cytotoxicity at 10 µM was -2.13%.

Regarding `CNc1cc(C2CN(CC(=O)N(C)C)CCO2)nc(C)n1` (configuration not stated), the cytotoxicity at 10 µM is -14.4%.

As to `Cc1cc(N2CCCC2c2cncc(N(C)C)n2)ncn1` (configuration not stated), the cytotoxicity at 10 µM is -15.2%.

For the compound `COc1ccccc1CN1CCC(O)(Cn2ccc3ncccc32)CC1`, the cytotoxicity at 10 µM is -0.692%.

`O=C(c1ccco1)N1CCCC(c2cc(C(F)F)n3ncnc3n2)C1` (configuration not stated): the cytotoxicity at 10 µM amounted to 4.4%.

As to `Cn1cc(C(NCc2ccc(F)cc2)c2cccc(F)c2)cn1` (configuration not stated), the cytotoxicity at 10 µM came out at 0.137%.

For `O=C(Cc1cccc(F)c1F)NS(=O)(=O)c1cncc(Cl)c1`, the cytotoxicity at 10 µM is 14.5%.

On to `COc1ccccc1CC(C)N(C)S(C)(=O)=O` (configuration not stated), for which the cytotoxicity at 10 µM was found to be 14%.

For the compound `COCCCNC(=O)CN(C)C(C)c1nc(C)no1` (configuration not stated), the cytotoxicity at 10 µM came to 8.8%.

As for `CCc1ncc2c(n1)CN(CC(=O)NC1CCCCNC1=O)CC2` (configuration not stated), the cytotoxicity at 10 µM is 6.61%.

`CN(Cc1ccsc1)C(=O)COC(=O)c1cc(Cl)c[nH]1`: the cytotoxicity at 10 µM was -3.73%.

On to `CC(CNS(N)(=O)=O)Oc1cccc(Cl)c1` (configuration not stated), for which the cytotoxicity at 10 µM stood at 2.24%.

For `CC(NS(N)(=O)=O)c1ccc(OCc2ccc(F)cc2)cc1` (configuration not stated), the cytotoxicity at 10 µM was -2.98%.

In the case of `O=C1NCCCCC1NC(=O)C1(c2cccc(Cl)c2)CC1` (configuration not stated), the cytotoxicity at 10 µM is 2.68%.

`Cc1noc(C)c1CN1CCC(NC(=O)OC(C)(C)C)CC1`: the cytotoxicity at 10 µM came to 6.27%.

`OCCCN1CCCC1c1nc(Cc2ccc(F)cc2)no1` (configuration not stated): the cytotoxicity at 10 µM is -4.58%.

For `CC1CN(C(=O)NCc2ccn(C)c2)CCN1CC(F)(F)F` (configuration not stated), the cytotoxicity at 10 µM was -4.32%.

With `Cc1nc2cc(=O)[nH]n2c(C)c1CC(=O)Nc1cnn(C)c1`, the cytotoxicity at 10 µM was found to be 4.58%.

Turning to `CCS(=O)(=O)Cc1ccn(-c2cccc(F)c2)n1`, the cytotoxicity at 10 µM was -0.988%.

For the compound `CCc1nc(CN(C)CC(=O)NC(C)C)cs1`, the cytotoxicity at 10 µM was found to be 1.48%.

For `O=C(c1cccnc1)N(Cc1ccncc1)C1CC1`, the cytotoxicity at 10 µM was 8.32%.

As to `CCCC(C)Sc1nnnn1C1CCOCC1` (configuration not stated), the cytotoxicity at 10 µM worked out at 2.3%.

Consider `Cc1cc(C)n(CC2CCCN2CC(=O)Nc2nncs2)n1` (configuration not stated), for which the cytotoxicity at 10 µM turned out to be 12.1%.

`Cc1ccc(N2CCCC(NCCCS(C)(=O)=O)C2)nn1` (configuration not stated): the cytotoxicity at 10 µM stood at 0.833%.

As to `CCc1nc(CN2CCCC(N(C)Cc3nc(C)c(C)o3)C2)no1` (configuration not stated), the cytotoxicity at 10 µM was -16.5%.

For `Cc1ccc(C(=O)N2CCSCC2)cc1NC(C)C`, the cytotoxicity at 10 µM is -3.42%.

As for `Cc1nn(C(C)C)c(C)c1S(=O)(=O)Nc1cccc(C(=O)O)c1`, the cytotoxicity at 10 µM worked out at 9.53%.

As to `Nc1nccnc1C(=O)N1CC(OCc2cccc3ccccc23)C1`, the cytotoxicity at 10 µM was 7.39%.

`Cc1noc(C)c1CNCc1ccccc1N(C)C1CCN(C)CC1`: the cytotoxicity at 10 µM worked out at 4.69%.

Regarding `O=C1CC2(CCSC2)C(=O)N1Cc1ncc(-c2ccccc2)o1` (configuration not stated), the cytotoxicity at 10 µM was 14.4%.

For the compound `Cc1noc(C)c1CC(=O)OCc1nc(N)c2ccccc2n1`, the cytotoxicity at 10 µM came to 6.83%.

As for `Cn1cnnc1-c1cncc(NCc2cccc3c2OCO3)c1`, the cytotoxicity at 10 µM was determined as 9.15%.

With `O=C(C(c1ccccc1)N1CCc2cncnc2C1)N1CCCCC1` (configuration not stated), the cytotoxicity at 10 µM came to 1.26%.

Regarding `COCCC(=O)N1CCN(CC2CC2)c2ccccc21`, the cytotoxicity at 10 µM is -4.5%.

Take `COc1ccccc1C(C)N1CCN(S(=O)(=O)N(C)C)CC1` (configuration not stated): the cytotoxicity at 10 µM is -8.8%.

As to `NC(=O)NC(CC(=O)N1CCc2sccc2C1)c1cccc(Br)c1` (configuration not stated), the cytotoxicity at 10 µM amounted to 3.43%.

Turning to `N#Cc1cc(F)c(NCCc2cccnc2)c(F)c1`, the cytotoxicity at 10 µM was -68.5%.

Turning to `CN(Cc1cccc(F)c1)C(=O)c1ccncc1Cl`, the cytotoxicity at 10 µM is 10.5%.

For `Cn1nnc2c1C(COCC1CC1)CN(C(=O)CC1=CCCCC1)C2` (configuration not stated), the cytotoxicity at 10 µM was -99.3%.

Turning to `Cn1nc(C#N)c2c1CN(C(=O)c1c[nH]cn1)CCC2`, the cytotoxicity at 10 µM is -122%.

Regarding `Cc1nnc([C@H]2C[C@H]3CN(C(=O)Cc4ccc(F)cc4)CC[C@@H]3O2)o1`, the cytotoxicity at 10 µM is -104%.

With `CCS(=O)(=O)N1CCC2(CN(Cc3ccc(C)o3)C2)C1`, the cytotoxicity at 10 µM was -109%.

In the case of `O=c1ccc2c(n1CC1CC1)CCC(NS(=O)(=O)C1CC1)C2` (configuration not stated), the cytotoxicity at 10 µM was -63.9%.

Consider `COc1ccc([C@@H](C)n2ccnc2-c2cc3n(n2)CCCNC3)cc1`, for which the cytotoxicity at 10 µM was -8.48%.

For the compound `CC(C)c1nnsc1CNC(=O)C1CCN(C(=O)C2CC2)CC1`, the cytotoxicity at 10 µM was -0.439%.

For the compound `CCN1CC(C(=O)NCc2cccc(SC)c2)CC1=O` (configuration not stated), the cytotoxicity at 10 µM turned out to be 4.68%.

`Cc1nc(N(C)Cc2cccc(O)c2)nc2cc(S(C)(=O)=O)ccc12`: the cytotoxicity at 10 µM is -2.54%.

For the compound `CC(=O)N[C@@H]1CN(C2CCN(c3ccccc3F)CC2)C[C@H]1C(C)C`, the cytotoxicity at 10 µM is -14.5%.

Turning to `CCN1CC2(CCN(C(=O)C(C)Oc3cccc(Cl)c3)CC2)OC1=O` (configuration not stated), the cytotoxicity at 10 µM was -4.68%.

`COc1nc(C)c(C(=O)N2CCc3[nH]nc(Cc4ccccc4)c3C2)s1`: the cytotoxicity at 10 µM is -2.53%.

With `CCN(Cc1noc(C)n1)C(=O)C(c1ccccc1C)N(C)C` (configuration not stated), the cytotoxicity at 10 µM turned out to be 1.89%.

For `O=C(Nc1cnc2n1CCCC2)c1cccc(NC(=O)C2CCCC2)c1`, the cytotoxicity at 10 µM is -5.09%.

Consider `CC(C)C1CN(C(=O)c2ccc(Cl)cn2)CCCN1CC1CC1` (configuration not stated), for which the cytotoxicity at 10 µM came to 5.15%.

Turning to `CCC(Cn1ccnc1)n1cnc2scc(C)c2c1=O` (configuration not stated), the cytotoxicity at 10 µM is 10.7%.

Consider `CC(C)NCc1cc2n(n1)CCN(C1CCCCC1)C2`, for which the cytotoxicity at 10 µM is -8.9%.

Consider `CCn1ccnc1CN1C[C@@H](NC(=O)C2CC2)[C@H](c2ccc(C)cc2)C1`, for which the cytotoxicity at 10 µM worked out at 2.63%.

Regarding `CC(Oc1ccc(F)cc1F)C(=O)N1CCC2(CCCO2)CC1` (configuration not stated), the cytotoxicity at 10 µM was found to be 2.24%.

Consider `CC(C)(C)c1cc(CN2CCOC(CN)C2)n[nH]1` (configuration not stated), for which the cytotoxicity at 10 µM is -12.1%.

As to `CN(Cc1ccccc1)C(=O)CCN1C[C@H](C2CC2)[C@@H](N(C)C)C1`, the cytotoxicity at 10 µM was -1.21%.

`Cn1ccc(C2CCCCN2C(=O)c2cccc(Cn3cccn3)c2)n1` (configuration not stated): the cytotoxicity at 10 µM was 8.04%.

As for `Cc1ncc(CN2CCN(C(=O)C3CCC3)[C@@H]3CS(=O)(=O)C[C@@H]32)cn1`, the cytotoxicity at 10 µM was -4.19%.

Turning to `NS(=O)(=O)Cc1cccc(C(=O)N2CCCC(n3cccn3)C2)c1` (configuration not stated), the cytotoxicity at 10 µM was found to be 1.25%.

On to `O=C(c1cc(C2CC2)[nH]n1)N1CCCC(n2cncn2)C1` (configuration not stated), for which the cytotoxicity at 10 µM is -6%.

Turning to `CCn1ccnc1CN1CCN(CC(O)c2ccccc2)CC1` (configuration not stated), the cytotoxicity at 10 µM is -7.41%.

For `O=C(CCCc1nc2ccccc2[nH]1)N1CCCC(n2cccn2)C1` (configuration not stated), the cytotoxicity at 10 µM was -0.704%.

Consider `Cc1cnn(CCNCc2csc(-c3ccc(F)cc3)n2)c1`, for which the cytotoxicity at 10 µM was -8.54%.

Turning to `Cc1ccc(NC2CCN(C(=O)Cc3csc(C)n3)CC2)nn1`, the cytotoxicity at 10 µM was -6.51%.

Regarding `Cn1cc(CN2CCC3(CCN(c4cnn(C)c4)C3=O)C2)cn1` (configuration not stated), the cytotoxicity at 10 µM is -83.4%.

Consider `CCN(C)c1ncnc2c1CCN(C(=O)c1ccsc1)CC2`, for which the cytotoxicity at 10 µM is -0.408%.

On to `Cc1ccc(CN2CCCC3(CCCCN3S(C)(=O)=O)C2)s1` (configuration not stated), for which the cytotoxicity at 10 µM is -115%.

`NC(=O)N1C[C@H]2CN(Cc3nccs3)C[C@H]2C1`: the cytotoxicity at 10 µM turned out to be 2.6%.

Regarding `CN1CCN(S(=O)(=O)c2ccccc2)Cc2cccnc21`, the cytotoxicity at 10 µM was -104%.

Turning to `Cc1occc1C(=O)N1CCC2(CC1)CN(c1ccccn1)CCO2`, the cytotoxicity at 10 µM is -75.6%.

Turning to `CCS(=O)(=O)N1CCCn2cnc(COc3cccnc3)c2C1`, the cytotoxicity at 10 µM was -0.00278%.

For `COCCN1C(=O)[C@]2(CC[C@@H]3CN(Cc4ccccc4F)C[C@@H]32)N=C1C`, the cytotoxicity at 10 µM is -0.0957%.

Turning to `CC1=N[C@@]2(CC[C@@H]3CN(Cc4cccc(Cl)c4)C[C@@H]32)C(=O)N1CC1CC1`, the cytotoxicity at 10 µM came out at 0.758%.

On to `Cn1cc(N2CC3(CCN(Cc4nccn4C)C3)CC2=O)cn1` (configuration not stated), for which the cytotoxicity at 10 µM is -72.8%.

On to `O=C(c1cscn1)N1CCC2(CCN(Cc3nccs3)CC2)C1`, for which the cytotoxicity at 10 µM was -69%.
